The results in this text go back to publication PMC6097893 (Cell chemical biology, 2018).

One test deals with DENV2 sE Q271E (Dengue virus type 2, UniProt P14340, Q551E). Kind of test: Biolayer interferometry, DENV2 sE Q271E. The settings on record: versus wildtype sE. It counts as binding, dengue virus serotype 2. On the technique in general: Biolayer interferometry detects binding as a change in optical thickness at a sensor tip.
Test [1] has as its system DENV2 NGC E-M196V mutant virus. Description: Viral infectivity assay. The conditions noted are these: versus DENV2 NGC wildtype. It counts as cell-based, dengue virus serotype 2. The method in brief: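 DENV2 inoculum in EBSS at MOI 1 pre-incubated with test compound over a concentration series, 45 min at 37 °C. The mixture was added to cell monolayers for 1 h at 37 °C, then washed off with PBS. Inhibitor-free medium was added for 24 h (single cycle). Supernatant yield was titred by plaque assay on BHK-21 cells with CMC overlay, 4.5 days, crystal violet.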

In the next test the test system is ZIKV PF13-251013-18. Kind of test: Viral infectivity assay. In kind it is cell-based, Zika virus. The conditions noted are these: read-out: IC90 against ZIKV PF13-251013-18, Vero cells.
In a further test the target is DENV2 sE-M196V (Dengue virus type 2, UniProt P14340, M476V). Kind of test: Biolayer interferometry, DENV2 sE-M196V. It counts as binding, dengue virus serotype 2. The conditions noted are these: versus wildtype sE.

Take `NC(=O)c1cccc(-c2cc(Nc3ccc(OC(F)(F)F)cc3)ncn2)c1` [GNF-2]: the “Effect of Q271E substitution on binding” value on DENV2 sE Q271E is on record as “affinity comparable to wildtype”. The “Sensitivity of DENV2 E-M196V virus to compound” value in test [1] is listed as “Reduced sensitivity”. Besides, in the test with ZIKV PF13-251013-18, the IC90 (commonly the point of the concentration-response curve where the effect stands at 90%) was 107 µM. For the same compound, the “Effect of M196V mutation on binding” value on DENV2 sE-M196V was “more significantly affected”.
